Tests used:
Assay type in all cases: functional
[1] = system: Klebsiella; test: Antimicrobial activity against extended-spectrum-beta-lactamase-producing Klebsiella transconjugant TK2 isolate expressing quinolone resistance-mediating gene aac(6')-Ib-cr by Etest
In short: (§1)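 Transconjugants came from broth-free matings of Klebsiella donors with E. coli J53 Azr on brain heart infusion agar. Selection was for 24 h at 37°C on LB agar with sodium azide 150 μg/ml plus ampicillin 100, tetracycline 10, trimethoprim 25 or chloramphenicol 30 μg/ml, then replica plating ± ciprofloxacin 0.01 μg/ml. MICs were read by Etest per the manufacturer's instructions.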

[2] = system: Klebsiella; test: Antimicrobial activity against extended-spectrum-beta-lactamase-producing Klebsiella transconjugant TK25 isolate expressing quinolone resistance-mediating gene aac(6')-Ib-cr by Etest; in short: as §1
[3] = system: Klebsiella; test: Antimicrobial activity against extended-spectrum-beta-lactamase-producing Klebsiella transconjugant TK18 isolate expressing quinolone resistance-mediating gene aac(6')-Ib-cr by Etest; in short: as §1
[4] = system: Klebsiella; test: Antimicrobial activity against extended-spectrum-beta-lactamase-producing Klebsiella transconjugant TK5 isolate expressing quinolone resistance-mediating gene aac(6')-Ib-cr by Etest; in short: as §1
[5] = system: Klebsiella; test: Antimicrobial activity against extended-spectrum-beta-lactamase-producing Klebsiella transconjugant TK6 isolate expressing quinolone resistance-mediating gene aac(6')-Ib-cr by Etest; in short: as §1
[6] = system: Klebsiella; test: Antimicrobial activity against extended-spectrum-beta-lactamase-producing Klebsiella transconjugant TK12 isolate expressing quinolone resistance-mediating gene aac(6')-Ib-cr by Etest; in short: as §1
[7] = system: Klebsiella; test: Antimicrobial activity against extended-spectrum-beta-lactamase-producing Klebsiella transconjugant TK3 isolate expressing quinolone resistance-mediating gene aac(6')-Ib-cr by Etest; in short: as §1
[8] = system: Klebsiella; test: Antimicrobial activity against extended-spectrum-beta-lactamase-producing Klebsiella transconjugant TK7 isolate expressing quinolone resistance-mediating gene aac(6')-Ib-cr by Etest; in short: as §1
[9] = system: Klebsiella; test: Antimicrobial activity against extended-spectrum-beta-lactamase-producing Klebsiella transconjugant TK16 isolate expressing quinolone resistance-mediating gene aac(6')-Ib-cr by Etest; in short: as §1
[10] = system: Klebsiella; test: Antimicrobial activity against extended-spectrum-beta-lactamase-producing Klebsiella transconjugant TK1 isolate expressing quinolone resistance-mediating gene aac(6')-Ib-cr by Etest; in short: as §1
[11] = system: Klebsiella; test: Antimicrobial activity against extended-spectrum-beta-lactamase-producing Klebsiella transconjugant TK23 isolate expressing quinolone resistance-mediating gene aac(6')-Ib-cr by Etest; in short: as §1
[12] = system: Klebsiella; test: Antimicrobial activity against extended-spectrum-beta-lactamase-producing Klebsiella transconjugant TK17 isolate expressing quinolone resistance-mediating gene aac(6')-Ib-cr by Etest; in short: as §1
[13] = system: Klebsiella; test: Antimicrobial activity against extended-spectrum-beta-lactamase-producing Klebsiella transconjugant TK15 isolate expressing quinolone resistance-mediating gene aac(6')-Ib-cr by Etest; in short: as §1
[14] = system: Klebsiella; test: Antimicrobial activity against extended-spectrum-beta-lactamase-producing Klebsiella transconjugant TK21 isolate expressing quinolone resistance-mediating gene aac(6')-Ib-cr by Etest; in short: as §1
[15] = system: Klebsiella; test: Antimicrobial activity against extended-spectrum-beta-lactamase-producing Klebsiella transconjugant TK11 isolate expressing quinolone resistance-mediating gene aac(6')-Ib-cr by Etest; in short: as §1
[16] = system: Klebsiella; test: Antimicrobial activity against extended-spectrum-beta-lactamase-producing Klebsiella transconjugant TK22 isolate expressing quinolone resistance-mediating gene aac(6')-Ib-cr by Etest; in short: as §1
[17] = system: Klebsiella; test: Antimicrobial activity against extended-spectrum-beta-lactamase-producing Klebsiella transconjugant TK13 isolate expressing quinolone resistance-mediating gene aac(6')-Ib-cr by Etest; in short: as §1
[18] = system: Klebsiella; test: Antimicrobial activity against extended-spectrum-beta-lactamase-producing Klebsiella transconjugant TK9 isolate expressing quinolone resistance-mediating gene aac(6')-Ib-cr by Etest; in short: as §1
[19] = system: Klebsiella; test: Antimicrobial activity against extended-spectrum-beta-lactamase-producing Klebsiella transconjugant TK14 isolate expressing quinolone resistance-mediating gene aac(6')-Ib-cr by Etest; in short: as §1
[20] = system: Klebsiella; test: Antimicrobial activity against extended-spectrum-beta-lactamase-producing Klebsiella transconjugant TK10 isolate expressing quinolone resistance-mediating gene aac(6')-Ib-cr by Etest; in short: as §1
[21] = system: Klebsiella; test: Antimicrobial activity against extended-spectrum-beta-lactamase-producing Klebsiella transconjugant TK19 isolate expressing quinolone resistance-mediating gene aac(6')-Ib-cr by Etest; in short: as §1
[22] = system: Klebsiella; test: Antimicrobial activity against extended-spectrum-beta-lactamase-producing Klebsiella transconjugant TK4 isolate expressing quinolone resistance-mediating gene aac(6')-Ib-cr by Etest; in short: as §1
[23] = system: Klebsiella; test: Antimicrobial activity against extended-spectrum-beta-lactamase-producing Klebsiella transconjugant TK20 isolate expressing quinolone resistance-mediating gene aac(6')-Ib-cr by Etest; in short: as §1
[24] = system: Klebsiella; test: Antimicrobial activity against extended-spectrum-beta-lactamase-producing Klebsiella transconjugant TK8 isolate expressing quinolone resistance-mediating gene aac(6')-Ib-cr by Etest; in short: as §1
[25] = system: Klebsiella; test: Antimicrobial activity against extended-spectrum-beta-lactamase-producing Klebsiella transconjugant TK24 isolate expressing quinolone resistance-mediating gene aac(6')-Ib-cr by Etest; in short: as §1

Measured: MIC

O=C(O)c1cn(C2CC2)c2cc(N3CCNCC3)c(F)cc2c1=O [CIPROFLOXACIN]
0.125 µg/mL: all assays above

Reference: ChEMBL document CHEMBL1152987, “Emergence of the quinolone resistance-mediating gene aac(6')-Ib-cr in extended-spectrum-beta-lactamase-producing Klebsiella isolates collected in Slovenia between 2000 and 2005” (2007)
